# Data: ChEMBL document CHEMBL4196142, “Efficacy of Apigenin and Miltefosine Combination Therapy against Experimental Cutaneous Leishmaniasis” (J Nat Prod, 2018)
# Calls of active or inactive are those of the source. No cut-off for these calls is given here.
# Experiments:
# Leishmania amazonensis [1] = experiment: Antileishmanial activity against stationary-phase Leishmania amazonensis MHOM/BR/75/LTB0016 promastigotes infected in human THP1-derived macrophages by serial dilution based light microscopic method; type: functional, organism-based
# Leishmania amazonensis [2] = experiment: (§1) Antileishmanial activity against stationary-phase Leishmania amazonensis MHOM/BR/75/LTB0016 promastigotes infected in human THP1-derived macrophages at test compound to miltefosine ratio of 4:1 by serial dilution based light microscopic method; type: functional, organism-based
# Leishmania amazonensis [3] = experiment: (§2) Antileishmanial activity against stationary-phase Leishmania amazonensis MHOM/BR/75/LTB0016 promastigotes infected in human THP1-derived macrophages at test compound to miltefosine ratio of 3:2 by serial dilution based light microscopic method; type: functional, organism-based
# Leishmania amazonensis [4] = experiment: (§3) Antileishmanial activity against stationary-phase Leishmania amazonensis MHOM/BR/75/LTB0016 promastigotes infected in human THP1-derived macrophages at test compound to miltefosine ratio of 2:3 by serial dilution based light microscopic method; type: functional, organism-based
# Leishmania amazonensis [5] = experiment: (§4) Antileishmanial activity against stationary-phase Leishmania amazonensis MHOM/BR/75/LTB0016 promastigotes infected in human THP1-derived macrophages at test compound to miltefosine ratio of 1:4 by serial dilution based light microscopic method; type: functional, organism-based
# Leishmania amazonensis [6] = experiment: as §1, with “Synergistic antileishmanial” for “Antileishmanial”, “macrophages assessed as fractional inhibitory concentration” for “macrophages”; type: functional
# How it was run: (§5)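 In the infected THP-1 macrophage fixed-ratio assay, FIC and ∑FIC came from each ratio's EC50 by the modified fixed-ratio isobologram method. Mean ∑FIC was the average of the ∑FICs and was used to classify the interaction; isobolograms were plotted from each ratio's FIC values.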
# Leishmania amazonensis [7] = experiment: as §2, with “Synergistic antileishmanial” for “Antileishmanial”, “macrophages assessed as fractional inhibitory concentration” for “macrophages”; type: functional; how it was run: as §5
# Leishmania amazonensis [8] = experiment: as §3, with “Synergistic antileishmanial” for “Antileishmanial”, “macrophages assessed as fractional inhibitory concentration” for “macrophages”; type: functional; how it was run: as §5
# Leishmania amazonensis [9] = experiment: as §4, with “Synergistic antileishmanial” for “Antileishmanial”, “macrophages assessed as fractional inhibitory concentration” for “macrophages”; type: functional; how it was run: as §5
# Leishmania amazonensis [10] = experiment: (§6) Antileishmanial activity against stationary-phase Leishmania amazonensis MHOM/BR/75/LTB0016 promastigotes infected in Balb/c mouse assessed as reduction in lesion size at 2 mg/kg, po administered once daily via orogastric tube starting from 7 days post infection for 32 days measured twice weekly during compound dosing by caliper method; type: functional, organism-based
# How it was run: (§7)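 Female BALB/c mice, 10−12 weeks, were infected intradermally in the right ear with 2 × 10^6 stationary-phase promastigotes in 10 μL PBS. From day 7 post-infection, dosing was oral by orogastric tube once daily, seven times per week, until day 32. Compound in DMSO (1% v/v), miltefosine in PBS; controls got vehicle suspension with DMSO 0.2% v/v. Lesion size was read by dial caliper twice weekly; n = 5.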
# Leishmania amazonensis [11] = experiment: Antileishmanial activity against stationary-phase Leishmania amazonensis MHOM/BR/75/LTB0016 promastigotes infected in Balb/c mouse assessed as reduction in parasite load at 2 mg/kg, po administered once daily via orogastric tube starting from 7 days post infection for 32 days by dilution method; type: functional, organism-based
# How it was run: (§8)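 Ear infection and daily oral dosing were as for the lesion study in female BALB/c mice, ending at euthanasia on day 32. Infected ears were excised, weighed, minced in Schneider's medium with 10% FCS and serially diluted. Viable parasites per ear were estimated from the highest dilution still growing promastigotes after 7 days at 26 °C. Mean ± SE, n = 5 ears.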
# Leishmania amazonensis [12] = experiment: as §6, with “Synergistic antileishmanial activity” for “Antileishmanial activity”, “at 1” for “at 2”, “dosing in presence of 4 mg/kg miltefosine” for “dosing”, “method relative to control” for “method”; type: functional; parameters: scale not given: the % may be the effect or the level left; how it was run: as §7
# Leishmania amazonensis [13] = experiment: Synergistic antileishmanial activity against stationary-phase Leishmania amazonensis MHOM/BR/75/LTB0016 promastigotes infected in Balb/c mouse assessed as reduction in parasite load at 1 mg/kg, po administered once daily via orogastric tube starting from 7 days post infection for 32 days in presence of 4 mg/kg miltefosine by dilution method relative to control; type: functional; parameters: scale not given: the % may be the effect or the level left; how it was run: as §8
# Mus musculus [14] = experiment: (§9) Renal toxicity in Balb/c mouse infected with stationary-phase Leishmania amazonensis MHOM/BR/75/LTB0016 promastigotes assessed as serum creatinine level at 2 mg/kg, po administered once daily via orogastric tube for 32 days starting from 7 days post infection measured post last dose (reference value: 0.61 +/- 0.06 mg/dl); type: organism-based; conditions: in vivo
# How it was run: (§10)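 Infected female BALB/c mice, dosed orally once daily from day 7 to day 32, had serum AST, ALT and creatinine measured by dry chemistry technology at the PDTIS-FIOCRUZ facility. Mean ± SE, n = 5.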
# Mus musculus [15] = experiment: as §9, with “at 1” for “at 2”, “dose in presence of 4 mg/kg miltefosine” for “dose”; type: organism-based; conditions: in vivo; how it was run: as §10
# Mus musculus [16] = experiment: as §9, with “Hepatotoxicity” for “Renal toxicity”, “AST” for “creatinine”, “161.1” for “0.61”, “20.99 U/L)” for “0.06 mg/dl)”; type: toxicity, organism-based; conditions: in vivo; how it was run: as §10
# Mus musculus [17] = experiment: (§11) Hepatotoxicity in Balb/c mouse infected with stationary-phase Leishmania amazonensis MHOM/BR/75/LTB0016 promastigotes assessed as serum AST level at 1 mg/kg, po administered once daily via orogastric tube for 32 days starting from 7 days post infection measured post last dose in presence of 4 mg/kg miltefosine (reference value: 161.1 +/- 20.99 U/L); type: toxicity, organism-based; conditions: in vivo; how it was run: as §10
# Mus musculus [18] = experiment: as §9, with “Hepatotoxicity” for “Renal toxicity”, “ALT” for “creatinine”, “88.41” for “0.61”, “8.77 U/L)” for “0.06 mg/dl)”; type: toxicity, organism-based; conditions: in vivo; how it was run: as §10
# Mus musculus [19] = experiment: as §11, with “ALT” for “AST”, “88.41” for “161.1”, “8.77” for “20.99”; type: toxicity, organism-based; conditions: in vivo; how it was run: as §10
# Leishmania amazonensis [20] = experiment: Antileishmanial activity against stationary-phase Leishmania amazonensis MHOM/BR/75/LTB0016 promastigotes infected in human THP1-derived macrophages at apigenin to test compound ratio of 4:1 by serial dilution based light microscopic method; type: functional, organism-based
# Leishmania amazonensis [21] = experiment: Antileishmanial activity against stationary-phase Leishmania amazonensis MHOM/BR/75/LTB0016 promastigotes infected in human THP1-derived macrophages at apigenin to test compound ratio of 3:2 by serial dilution based light microscopic method; type: functional, organism-based
# Leishmania amazonensis [22] = experiment: Antileishmanial activity against stationary-phase Leishmania amazonensis MHOM/BR/75/LTB0016 promastigotes infected in human THP1-derived macrophages at apigenin to test compound ratio of 2:3 by serial dilution based light microscopic method; type: functional, organism-based
# Leishmania amazonensis [23] = experiment: Antileishmanial activity against stationary-phase Leishmania amazonensis MHOM/BR/75/LTB0016 promastigotes infected in human THP1-derived macrophages at apigenin to test compound ratio of 1:4 by serial dilution based light microscopic method; type: functional, organism-based
# Leishmania amazonensis [24] = experiment: Synergistic antileishmanial activity against stationary-phase Leishmania amazonensis MHOM/BR/75/LTB0016 promastigotes infected in human THP1-derived macrophages assessed as fractional inhibitory concentration at apigenin to test compound ratio of 4:1 by serial dilution based light microscopic method; type: functional; how it was run: as §5
# Leishmania amazonensis [25] = experiment: Synergistic antileishmanial activity against stationary-phase Leishmania amazonensis MHOM/BR/75/LTB0016 promastigotes infected in human THP1-derived macrophages assessed as fractional inhibitory concentration at apigenin to test compound ratio of 3:2 by serial dilution based light microscopic method; type: functional; how it was run: as §5
# Leishmania amazonensis [26] = experiment: Synergistic antileishmanial activity against stationary-phase Leishmania amazonensis MHOM/BR/75/LTB0016 promastigotes infected in human THP1-derived macrophages assessed as fractional inhibitory concentration at apigenin to test compound ratio of 2:3 by serial dilution based light microscopic method; type: functional; how it was run: as §5
# Leishmania amazonensis [27] = experiment: Synergistic antileishmanial activity against stationary-phase Leishmania amazonensis MHOM/BR/75/LTB0016 promastigotes infected in human THP1-derived macrophages assessed as fractional inhibitory concentration at apigenin to test compound ratio of 1:4 by serial dilution based light microscopic method; type: functional; how it was run: as §5
# Leishmania amazonensis [28] = experiment: as §6, with “at 8” for “at 2”; type: functional, organism-based; how it was run: as §7
# Leishmania amazonensis [29] = experiment: Antileishmanial activity against stationary-phase Leishmania amazonensis MHOM/BR/75/LTB0016 promastigotes infected in Balb/c mouse assessed as reduction in parasite load at 8 mg/kg, po administered once daily via orogastric tube starting from 7 days post infection for 32 days by dilution method; type: functional, organism-based; how it was run: as §8
# Mus musculus [30] = experiment: as §9, with “at 8” for “at 2”; type: organism-based; conditions: in vivo; how it was run: as §10
# Mus musculus [31] = experiment: as §11, with “at 8” for “at 1”, “dose” for “dose in presence of 4 mg/kg miltefosine”; type: toxicity, organism-based; conditions: in vivo; how it was run: as §10
# Mus musculus [32] = experiment: as §11, with “serum ALT” for “serum AST”, “at 8” for “at 1”, “dose” for “dose in presence of 4 mg/kg miltefosine”, “value: 88.41” for “value: 161.1”, “+/- 8.77” for “+/- 20.99”; type: toxicity, organism-based; conditions: in vivo; how it was run: as §10
structure (smiles),measurement,setting,value
O=c1cc(-c2ccc(O)cc2)oc2cc(O)cc(O)c12 [APIGENIN],EC50,Leishmania amazonensis [1],3850 nM
same,EC50,Leishmania amazonensis [2],2990 nM
same,EC50,Leishmania amazonensis [3],1430 nM
same,EC50,Leishmania amazonensis [4],730 nM
same,EC50,Leishmania amazonensis [5],160 nM
same,FIC50,Leishmania amazonensis [6],0.77
same,FIC50,Leishmania amazonensis [7],0.37
same,FIC50,Leishmania amazonensis [8],0.18
same,FIC50,Leishmania amazonensis [9],0.04
same,Activity,Leishmania amazonensis [10],Active
same,Activity,Leishmania amazonensis [11],Active
same,Activity,Leishmania amazonensis [12],75%
same,Activity,Leishmania amazonensis [13],95%
same,Activity,Mus musculus [14],0.63 mg/dL
same,Activity,Mus musculus [15],0.69 mg/dL
same,Activity,Mus musculus [16],100.5 U/L
same,Activity,Mus musculus [17],115.1 U/L
same,Activity,Mus musculus [18],43.21 U/L
same,Activity,Mus musculus [19],53.55 U/L
CCCCCCCCCCCCCCCCOP(=O)([O-])OCC[N+](C)(C)C [MILTEFOSINE],EC50,Leishmania amazonensis [1],750 nM
same,EC50,Leishmania amazonensis [20],440 nM
same,EC50,Leishmania amazonensis [21],730 nM
same,EC50,Leishmania amazonensis [22],1530 nM
same,EC50,Leishmania amazonensis [23],1130 nM
same,FIC50,Leishmania amazonensis [24],0.58
same,FIC50,Leishmania amazonensis [25],0.96
same,FIC50,Leishmania amazonensis [26],2.03
same,FIC50,Leishmania amazonensis [27],1.5
same,Activity,Leishmania amazonensis [28],Active
same,Activity,Leishmania amazonensis [29],Active
same,Activity,Mus musculus [30],0.66 mg/dL
same,Activity,Mus musculus [31],271.1 U/L
same,Activity,Mus musculus [32],61.14 U/L
